Compound activity from PubChem.
Hits are enriched below; roughly 6.7% of the tested compounds scored in any of these assays.
PREPL inh = human PREPL enzyme inhibition. Q4J6C6. recombinant PREPL, fluorescence polarization activity-based probe. inhibition, % at 5.96 µM. 320,000 compounds, 0.68% hits. AID 2751; in the data active = inhibition above about 43%;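 also: 0% = enzyme with DMSO and 100% = wells lacking enzyme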
Target sequence (Q4J6C6 whole entry, looked up): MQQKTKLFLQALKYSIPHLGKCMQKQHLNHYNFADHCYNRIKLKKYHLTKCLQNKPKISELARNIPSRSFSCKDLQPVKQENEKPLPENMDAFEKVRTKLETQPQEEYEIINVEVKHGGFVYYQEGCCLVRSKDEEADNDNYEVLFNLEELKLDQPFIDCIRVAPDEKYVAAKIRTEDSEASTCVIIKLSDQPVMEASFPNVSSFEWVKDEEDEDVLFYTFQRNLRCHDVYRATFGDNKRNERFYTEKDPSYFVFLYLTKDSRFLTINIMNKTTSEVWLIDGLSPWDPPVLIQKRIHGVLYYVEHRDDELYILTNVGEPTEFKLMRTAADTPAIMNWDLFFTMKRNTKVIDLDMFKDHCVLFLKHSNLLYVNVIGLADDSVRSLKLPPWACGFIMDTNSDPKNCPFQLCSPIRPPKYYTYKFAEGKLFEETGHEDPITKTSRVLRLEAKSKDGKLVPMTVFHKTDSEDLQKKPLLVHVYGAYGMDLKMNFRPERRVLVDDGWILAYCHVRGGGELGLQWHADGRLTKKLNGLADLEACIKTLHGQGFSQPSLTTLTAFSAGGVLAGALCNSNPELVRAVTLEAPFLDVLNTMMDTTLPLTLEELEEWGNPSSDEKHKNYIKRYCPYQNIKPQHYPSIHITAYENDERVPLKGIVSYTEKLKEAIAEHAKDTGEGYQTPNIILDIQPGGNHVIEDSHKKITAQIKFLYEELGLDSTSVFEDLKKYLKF
T cruzi repl = blocks replication of Trypanosoma cruzi. T. cruzi beta-gal in NIH3T3, luminescence, 90 h. AID 1885. inhibition, % (test concentration not listed). 300,000 compounds, 1.4% hits;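 active = mean inhibition across valid replicates above about 55%, limit read from the data; inconclusive = mean below that limit but half or more replicates reach it; inactive = mean below it, under half of replicates reach it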;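 also: signal also drops with host cell toxicity which is not excluded here; 0% = plate median of DMSO wells and 100% = zero luminescence signal; higher percent means less beta-gal luminescence so fewer parasites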
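System: NIH/3T3 fibroblasts plus reporter T. cruzi. Medium: DMEM plus 2% FBS. Probe or stimulus: 5000 reporter trypomastigotes per well. Compound: single 50 nL compound addition per well in DMSO. Incubation: co-culture of at least 90 h after 3 h attachment. Detection: GalScreen β-gal luminescence, detergent lysis, 60 min. Evaluation: parasite load inhibition, %.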
CHOP inh = CHOP inhibition in unfolded protein response; CHO-K1 CHOP-promoter luciferase, tunicamycin-induced, 15-18 h; inhibition, % at 10 µM; 220,000 compounds, 3.8% hits; AID 2732;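 active = compounds that reduced the stress-induced luciferase reporter signal by more than about 70% of percent inhibition, limit read from the data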;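 also: 0% = tunicamycin plus vehicle and 100% = wells without tunicamycin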
NR3A LBD binder = modulates the human NR3A ligand-binding domain; NR3A LBD differential scanning fluorimetry, Tm shift; 0% = protein alone, 100% = glycine-bound protein; Tm shift relative to glycine control, % at 25 µM; 340,000 compounds, 2.5% hits; AID 1259313;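 active = melting temperature shift of at least 10% of the positive control shift, at one fixed dose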
CSC inhib = blocks cancer stem cells; inhibition, % at 7.5 µM; cancer stem cell-like cells viability, luminescence; 300,000 compounds, 1.1% hits; in the data active = inhibition above about 75%; inconclusive = no clear call, values can overlap the other calls; tested in HMLE shEcad cells
Beta apoptosis = beta cell apoptosis inhibition; INS-1E cytokine-induced death, ATP luminescence, 48 h; percent of positive-control rescue, neutral wells zero; protection from apoptosis, % (concentration not given with the values); AID 435005; 300,000 compounds, 0.8% hits;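 active = Every replicate reaches about 75%, or at least half do and their mean reaches it too, limit read from the data; inconclusive = At least half of replicates reach the limit but their mean does not; inactive = Under half of replicates reach the limit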;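 also: 0% = cytokine-treated negative control wells and 100% = positive control rescue; higher means more ATP so stronger rescue from cytokine killing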
* hit, by the source's call; ? = inconclusive; nt = no result given.

SMILES | PREPL inh | T cruzi repl | CHOP inh | NR3A LBD binder | CSC inhib | Beta apoptosis
Cc1ccnc(SCCn2c(N3CCOCC3)nc3c2c(=O)[nH]c(=O)n3C)n1 | 9 | nt | nt | -3 | -1 | nt
Cc1ccc(-c2nc(CS(=O)(=O)CC(=O)N3CCCCCC3)c(C)o2)cc1 | 18 | -16 | 59 | 4 | -8 | 3
COc1cc(/C=C(\C#N)c2nc3ccccc3o2)ccc1O | 6 | 5 | 13 | 15* | 18 | 11
CCN(CC)CCCNC1=C(Cl)C(=O)c2ccccc2C1=O | 14 | 79* | -29 | 0 | 107* | 98*
C=CCc1cccc(/C=N/NC(=O)C[n+]2ccccc2)c1O | 0 | -9 | nt | 2 | 73 | 54
NS(=O)(=O)c1ccc2nc(NC(=O)Nc3ccc(F)cc3)sc2c1 | 3 | -6 | nt | 23* | 5 | -2
Cc1ccc(-c2oc3ccccc3c(=O)c2O)cc1 | -25 | -5 | 72* | 2 | 28 | 20
OCCC1CN(Cc2ccc3nonc3c2)CCN1Cc1ccsc1 (stereo unspecified) | 20 | 70* | 9 | 0 | 0 | -7
CCCCOc1ccc2c(c1)C(=O)c1cc(O)ccc1-2 | 22 | 0 | 36 | 34* | 46 | 9
CC(C)(C)c1cc(C(=O)Nc2cccnc2)cc(C(=O)Nc2cccnc2)c1 | 4 | -5 | nt | -2 | -20 | 6
Cc1ccc(C)c(OCc2cc(C(=O)NC3CCOC(C)(C)C3)no2)c1 (stereo unspecified) | 1 | -9 | nt | 0 | 1 | -2
COc1ccc(Br)cc1CN1CCN(Cc2c[nH]c3ccccc23)CC1 | 6 | 26 | nt | -2 | 14 | 79*
Cc1ccc(C(=O)NC(=S)Nc2cccc(NC(=O)c3ccccc3)c2)cc1[N+](=O)[O-] | -7 | -9 | 44 | 19* | 7 | -6
Nc1ccc(S(=O)(=O)Nc2nc3ccccc3o2)cc1 | 4 | 6 | nt | -3 | -6 | -8
CCn1c(CNc2cccc(Cl)c2)nnc1SCC(=O)OC1CCCCC1 | 24 | -2 | 72* | 2 | -3 | 8
Cc1cc2oc(=O)cc(-c3ccccc3)c2c(C)c1-c1ccc(C#N)cc1 | nt | nt | nt | -1 | nt | nt
O=C(O)c1cccc2c1C(=O)c1ccccc1C2=O | 9 | -14 | -12 | 0 | -3 | -3
OCc1ccc2c(c1)c(-c1ccc3c(c1)OCCO3)c(-c1ccccc1)n2-c1ccccc1 | 11 | nt | nt | -5 | 92* | 5
O=C(CC1C=Cc2ccccc2N1C(=O)c1ccccc1)c1ccccc1 (stereo unspecified) | -12 | 14 | -7 | 10* | 11 | -5
Cn1c(O)c(N=NC(=O)c2ccco2)c2ccccc21 | -3 | -12 | 1 | -2 | -11 | 5
CCOc1ccc(-n2c(SCC(=O)N3CCc4ccccc43)nnc2-c2c[nH]c3ccccc23)cc1 | -17 | 5 | -17 | 1 | 12 | -3
COC(=O)c1cnn(-c2ccccc2)c1/C=N/NC(=S)Nc1ccc(Cl)cc1 | 15 | -21 | 41 | 13* | 5 | 4
COc1cc(/C=N/N=C2\CC3CCC2(C)C3(C)C)ccc1O (stereo unspecified) | 2 | -1 | 77* | 3 | -16 | 3
Cc1cc(C(=O)N/N=C/c2ccc(-c3cccc(Br)c3)o2)n[nH]1 | 6 | 19 | -13 | 15* | -5 | 11
O=C(c1cccc(S(=O)(=O)Nc2ccc(F)cc2)c1)N1CCCC1 | 3 | nt | nt | 1 | nt | 2
SMILES | PREPL inh | T cruzi repl | CHOP inh | NR3A LBD binder | CSC inhib | Beta apoptosis
Nc1cc(-c2ccc(Br)cc2)nn1S(=O)(=O)c1cccc2nsnc12 | 18 | 29 | 86* | 0 | 22 | 5
c1ccc(-c2csc3ncnc(N4CCc5ccccc5C4)c23)cc1 | -7 | 23 | 86* | 13* | 34 | 2
O=C(NCC1CCCCC1)c1cc2ccccc2cc1O | 14 | 4 | nt | 8 | 83* | -7
CCCCCc1cc(=O)oc2c(C(CCN3CCCC(C)C3)c3ccc(N(C)C)cc3)c(OC)cc(OC)c12 (stereo unspecified) | 17 | 38 | 84* | -1 | 109* | 63
Cc1ccc(N=C2NC(=O)/C(=C/c3cccnc3)S2)c(C)c1 | 11 | 6 | 25 | 0 | 0 | -5
CC(C)c1ccc(C(=O)NN2C(=O)C3CCCCC3C2=O)cc1 (stereo unspecified) | -6 | -9 | -38 | 25* | -19 | -3
COc1ccccc1-c1cn[nH]c1-c1ccc(OCc2ccccc2F)cc1O | 24 | 13 | 15 | 10 | 93* | 8
Oc1c(N=NC(=S)Nc2ccccc2F)c2ccccc2n1Cc1cccc(Cl)c1 | 10 | 57* | 0 | -6 | 27 | 40
O=C(Nc1cccnc1)c1ccc(COc2ccccc2Cl)o1 | -21 | -37 | 1 | -22 | 43 | 7
CC(=O)OCC(=O)Nc1ccc(Br)c(C)c1 | 8 | -25 | 3 | 0 | -3 | 2
COc1ccc(C(=O)NCCN2CCCC2)cc1[N+](=O)[O-] | -3 | -3 | nt | 1 | -4 | -11
CC(C)=CCCC(C)N(C=O)C(C)CCC=C(C)C (stereo unspecified) | -10 | 0 | nt | 1 | -3 | -8
CN(C)CCn1c(=O)n(Cc2ccco2)c(=O)c2c3c(sc21)CCCCC3 | 8 | 55* | 31 | -1 | -12 | 6
CC1=NN(c2ccccc2)C(=O)C1N=Nc1cccc(O)c1 (stereo unspecified) | 11 | 6 | nt | 0 | 42 | -4
CCN(CC(=O)Nc1c(F)cccc1F)C(=O)COc1ccc2c(c1)CCC2 | 4 | -1 | nt | 2 | -9 | -5
Cc1ccc(CNC(=O)Cc2noc3ccccc23)cc1 | -2 | -5 | -1 | 0 | -2 | -2
COc1ccc(C2=CN(Cc3ccccc3)CCC2=O)cc1 | 12 | nt | nt | -2 | nt | -1
FC(F)(F)c1cnc(NNC(=S)Nc2ccc(Cl)cc2)c(Cl)c1 | 16 | -5 | 99* | 18* | 59 | 93*
CN(C)C(CNC(=O)c1cc(S(=O)(=O)N(C)Cc2ccccc2)ccc1Cl)c1ccco1 (stereo unspecified) | 13 | 5 | nt | 1 | 3 | -2
CCC(C)(C)N(C(=O)CCC(=O)Nc1cc(C)on1)C(C(=O)NC(C)(C)C)c1ccc(OC)cc1 (stereo unspecified) | -10 | 8 | nt | -1 | -17 | -3
Cc1cc2cc(C(c3nnnn3Cc3ccco3)N3CCc4ccccc43)c(=O)[nH]c2cc1C (stereo unspecified) | -4 | 9 | 86* | -6 | 3 | -7
COc1ccc(C(=O)Nc2ccc(NC(=O)c3cccs3)cn2)cc1 | -15 | -2 | nt | 17* | 2 | -4
CNc1cc(C(F)(F)F)nc(-c2ccccn2)n1 | 8 | -20 | -36 | 2 | -9 | -4
O=C(COc1ccccc1Cl)Nc1ccc(S(=O)(=O)N2CCOCC2)cc1 | 5 | 3 | nt | 4 | -20 | 1
